Laboratory results taken from ChEMBL document CHEMBL2424622, “Development of amino-pyrimidine inhibitors of c-Jun N-terminal kinase (JNK): kinase profiling guided optimization of a 1,2,3-benzotriazole lead” (Bioorg Med Chem Lett, 2013).
Each block holds one compound with its values, some of them ahead of it.

Experiments:
[1] = molecular target: T1, MAP/microtubule affinity-regulating kinase 4 (Homo sapiens) (UniProt Q96L34); test: Competitive binding affinity to MARK4 (unknown origin) at 10 uM in presence of ATP relative to control
T1 sequence (whole entry): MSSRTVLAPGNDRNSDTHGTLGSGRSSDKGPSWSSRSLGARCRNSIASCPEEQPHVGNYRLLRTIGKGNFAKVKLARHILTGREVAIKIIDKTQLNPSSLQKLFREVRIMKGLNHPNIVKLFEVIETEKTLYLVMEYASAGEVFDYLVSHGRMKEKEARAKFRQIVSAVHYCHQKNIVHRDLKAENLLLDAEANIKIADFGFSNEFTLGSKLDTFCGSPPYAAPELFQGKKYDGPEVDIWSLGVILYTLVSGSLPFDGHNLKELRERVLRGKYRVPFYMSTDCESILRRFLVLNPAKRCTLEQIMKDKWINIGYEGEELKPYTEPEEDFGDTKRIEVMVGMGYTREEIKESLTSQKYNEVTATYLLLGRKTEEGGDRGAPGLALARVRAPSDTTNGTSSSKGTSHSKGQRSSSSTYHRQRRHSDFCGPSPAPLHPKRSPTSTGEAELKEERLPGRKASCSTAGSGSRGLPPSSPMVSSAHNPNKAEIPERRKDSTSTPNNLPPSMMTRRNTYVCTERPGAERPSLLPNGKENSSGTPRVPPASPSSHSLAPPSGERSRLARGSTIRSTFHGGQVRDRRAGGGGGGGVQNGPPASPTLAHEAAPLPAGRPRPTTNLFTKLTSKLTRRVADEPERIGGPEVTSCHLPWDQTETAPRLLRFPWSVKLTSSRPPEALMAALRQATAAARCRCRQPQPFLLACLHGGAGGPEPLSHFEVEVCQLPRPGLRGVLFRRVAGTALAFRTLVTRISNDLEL
Method in brief: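 In vitro ATP-site competition binding assay across a diverse panel of 128 kinases, with compound tested at a single concentration. Kinase selectivity scores (S15) were calculated from the panel profiles.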

[2] = molecular target: T2, Serine/threonine-protein kinase RIO1 (Homo sapiens) (UniProt Q9BRS2); test: Competitive binding affinity to RIOK1 (unknown origin) at 10 uM in presence of ATP relative to control
T2 sequence (whole entry): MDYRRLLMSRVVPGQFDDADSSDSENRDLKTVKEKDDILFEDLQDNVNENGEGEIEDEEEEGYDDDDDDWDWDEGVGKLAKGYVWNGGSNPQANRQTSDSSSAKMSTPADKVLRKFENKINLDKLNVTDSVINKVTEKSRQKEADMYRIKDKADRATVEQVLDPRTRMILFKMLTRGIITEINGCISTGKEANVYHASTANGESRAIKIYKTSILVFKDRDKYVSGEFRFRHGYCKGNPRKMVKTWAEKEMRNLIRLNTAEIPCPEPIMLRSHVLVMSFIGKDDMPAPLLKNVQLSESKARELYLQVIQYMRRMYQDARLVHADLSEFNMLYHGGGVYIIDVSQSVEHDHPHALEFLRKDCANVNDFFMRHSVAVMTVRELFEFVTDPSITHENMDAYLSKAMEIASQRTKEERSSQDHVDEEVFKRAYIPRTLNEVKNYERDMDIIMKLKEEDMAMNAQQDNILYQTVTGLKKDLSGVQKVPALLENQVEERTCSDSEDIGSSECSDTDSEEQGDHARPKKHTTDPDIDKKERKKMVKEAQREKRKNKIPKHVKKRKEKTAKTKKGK

[3] = Half life in Hanover-Wistar rat at 0.5 mg/kg, iv; format: ADME, organism-based; set-up: dose 0.5 mg/kg, route intravenous; conditions: in vivo
[4] = molecular target: Dual specificity protein kinase TTK (Homo sapiens, UniProt P33981); test: Binding affinity to TTK (unknown origin)
[5] = molecular target: Ribosomal protein S6 kinase alpha-1 (Homo sapiens, UniProt Q15418); test: Binding affinity to RPS6KA1 (unknown origin)
LIM domain kinase 1 = LIM domain kinase 1 (Homo sapiens, UniProt P53667); test: Binding affinity to LIMK1 (unknown origin)
LIM domain kinase 2 = LIM domain kinase 2 (Homo sapiens, UniProt P53671); test: Binding affinity to LIMK2 (unknown origin)
Chain of LIM domain kinase 2 (P53671 whole entry, the tested form may be a part): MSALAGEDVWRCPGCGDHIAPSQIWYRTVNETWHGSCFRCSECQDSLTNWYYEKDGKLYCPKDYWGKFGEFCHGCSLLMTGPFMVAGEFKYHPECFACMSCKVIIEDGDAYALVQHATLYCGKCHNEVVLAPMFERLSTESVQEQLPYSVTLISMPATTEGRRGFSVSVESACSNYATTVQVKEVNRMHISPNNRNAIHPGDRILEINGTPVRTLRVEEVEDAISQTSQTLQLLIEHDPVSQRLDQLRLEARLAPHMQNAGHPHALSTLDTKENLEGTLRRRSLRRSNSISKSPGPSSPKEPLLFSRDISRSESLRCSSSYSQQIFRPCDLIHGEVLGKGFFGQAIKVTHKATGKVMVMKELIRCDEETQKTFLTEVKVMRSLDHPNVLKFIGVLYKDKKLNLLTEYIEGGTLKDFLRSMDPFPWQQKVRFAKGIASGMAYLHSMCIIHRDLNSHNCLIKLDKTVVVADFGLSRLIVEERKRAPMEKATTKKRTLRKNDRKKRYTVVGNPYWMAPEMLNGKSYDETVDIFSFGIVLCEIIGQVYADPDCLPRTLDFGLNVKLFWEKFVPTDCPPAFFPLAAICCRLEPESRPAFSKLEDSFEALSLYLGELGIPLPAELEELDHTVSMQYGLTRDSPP

[6] = molecular target: Mitogen-activated protein kinase 7 (Homo sapiens, UniProt Q13164); test: Binding affinity to ERK5 (unknown origin)
Chain of Mitogen-activated protein kinase 7 (Q13164 whole entry): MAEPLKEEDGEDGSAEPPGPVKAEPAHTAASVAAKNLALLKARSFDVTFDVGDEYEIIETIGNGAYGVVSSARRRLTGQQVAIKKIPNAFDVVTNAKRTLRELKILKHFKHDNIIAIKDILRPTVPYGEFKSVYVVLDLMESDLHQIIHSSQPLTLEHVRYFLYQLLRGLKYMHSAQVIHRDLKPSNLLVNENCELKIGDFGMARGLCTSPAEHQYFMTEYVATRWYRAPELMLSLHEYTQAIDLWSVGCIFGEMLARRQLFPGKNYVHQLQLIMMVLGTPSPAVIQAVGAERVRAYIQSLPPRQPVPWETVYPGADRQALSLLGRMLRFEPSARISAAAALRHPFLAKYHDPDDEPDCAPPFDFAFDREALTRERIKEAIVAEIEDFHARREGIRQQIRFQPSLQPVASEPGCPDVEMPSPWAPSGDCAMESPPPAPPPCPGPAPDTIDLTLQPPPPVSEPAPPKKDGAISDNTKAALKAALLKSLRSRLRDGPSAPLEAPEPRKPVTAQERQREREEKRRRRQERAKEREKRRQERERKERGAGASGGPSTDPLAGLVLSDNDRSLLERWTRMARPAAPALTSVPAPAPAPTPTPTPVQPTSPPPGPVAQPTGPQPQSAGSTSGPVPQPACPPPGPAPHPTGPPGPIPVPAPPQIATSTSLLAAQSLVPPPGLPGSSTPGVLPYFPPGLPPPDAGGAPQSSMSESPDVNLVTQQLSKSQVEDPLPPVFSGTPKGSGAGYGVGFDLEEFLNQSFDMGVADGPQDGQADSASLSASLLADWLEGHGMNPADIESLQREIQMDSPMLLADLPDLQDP

[7] = molecular target: Mitogen-activated protein kinase 6 (Homo sapiens, UniProt Q16659); test: Binding affinity to ERK3 (unknown origin)
[8] = molecular target: Serine/threonine-protein kinase 17A (Homo sapiens, UniProt Q9UEE5); test: Binding affinity to DRAK1 (unknown origin)
[9] = molecular target: Serine/threonine-protein kinase DCLK3 (Homo sapiens, UniProt Q9C098); test: Binding affinity to DCAMKL3 (unknown origin)
Chain of Serine/threonine-protein kinase DCLK3 (Q9C098 whole entry): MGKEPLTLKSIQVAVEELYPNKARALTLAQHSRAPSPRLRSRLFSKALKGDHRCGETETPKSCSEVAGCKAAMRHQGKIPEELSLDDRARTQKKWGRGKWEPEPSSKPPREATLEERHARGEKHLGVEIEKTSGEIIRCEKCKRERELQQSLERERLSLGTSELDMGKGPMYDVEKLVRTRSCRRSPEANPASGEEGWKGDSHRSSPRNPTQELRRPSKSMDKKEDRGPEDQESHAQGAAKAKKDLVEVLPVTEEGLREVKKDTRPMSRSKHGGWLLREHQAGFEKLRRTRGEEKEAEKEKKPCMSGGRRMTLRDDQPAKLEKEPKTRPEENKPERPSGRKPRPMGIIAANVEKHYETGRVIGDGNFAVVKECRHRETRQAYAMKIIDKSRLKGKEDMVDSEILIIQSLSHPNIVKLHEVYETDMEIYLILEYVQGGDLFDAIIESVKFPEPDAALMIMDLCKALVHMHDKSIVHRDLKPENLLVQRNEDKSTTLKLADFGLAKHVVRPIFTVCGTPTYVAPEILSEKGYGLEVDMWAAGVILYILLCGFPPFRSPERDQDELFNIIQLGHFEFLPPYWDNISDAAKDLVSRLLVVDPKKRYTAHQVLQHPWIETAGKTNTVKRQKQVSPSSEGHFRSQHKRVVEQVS

[10] = molecular target: Death-associated protein kinase 2 (Homo sapiens, UniProt Q9UIK4); test: Binding affinity to DAPK2 (unknown origin)
[11] = molecular target: Citron Rho-interacting kinase (Homo sapiens, UniProt O14578); test: Binding affinity to CIT (unknown origin)
[12] = molecular target: Cyclin-dependent kinase 11B (Homo sapiens, UniProt P21127); test: Binding affinity to CDC2L1 (unknown origin)
[13] = molecular target: Calcium/calmodulin-dependent protein kinase type 1 (Homo sapiens, UniProt Q14012); test: Binding affinity to CAMK1 (unknown origin)
[14] = molecular target: Activated CDC42 kinase 1 (Homo sapiens) (UniProt Q07912); test: Competitive binding affinity to ACK1 (unknown origin) at 10 uM in presence of ATP relative to control
Chain of Activated CDC42 kinase 1 (Homo sapiens) (Q07912 whole entry, looked up): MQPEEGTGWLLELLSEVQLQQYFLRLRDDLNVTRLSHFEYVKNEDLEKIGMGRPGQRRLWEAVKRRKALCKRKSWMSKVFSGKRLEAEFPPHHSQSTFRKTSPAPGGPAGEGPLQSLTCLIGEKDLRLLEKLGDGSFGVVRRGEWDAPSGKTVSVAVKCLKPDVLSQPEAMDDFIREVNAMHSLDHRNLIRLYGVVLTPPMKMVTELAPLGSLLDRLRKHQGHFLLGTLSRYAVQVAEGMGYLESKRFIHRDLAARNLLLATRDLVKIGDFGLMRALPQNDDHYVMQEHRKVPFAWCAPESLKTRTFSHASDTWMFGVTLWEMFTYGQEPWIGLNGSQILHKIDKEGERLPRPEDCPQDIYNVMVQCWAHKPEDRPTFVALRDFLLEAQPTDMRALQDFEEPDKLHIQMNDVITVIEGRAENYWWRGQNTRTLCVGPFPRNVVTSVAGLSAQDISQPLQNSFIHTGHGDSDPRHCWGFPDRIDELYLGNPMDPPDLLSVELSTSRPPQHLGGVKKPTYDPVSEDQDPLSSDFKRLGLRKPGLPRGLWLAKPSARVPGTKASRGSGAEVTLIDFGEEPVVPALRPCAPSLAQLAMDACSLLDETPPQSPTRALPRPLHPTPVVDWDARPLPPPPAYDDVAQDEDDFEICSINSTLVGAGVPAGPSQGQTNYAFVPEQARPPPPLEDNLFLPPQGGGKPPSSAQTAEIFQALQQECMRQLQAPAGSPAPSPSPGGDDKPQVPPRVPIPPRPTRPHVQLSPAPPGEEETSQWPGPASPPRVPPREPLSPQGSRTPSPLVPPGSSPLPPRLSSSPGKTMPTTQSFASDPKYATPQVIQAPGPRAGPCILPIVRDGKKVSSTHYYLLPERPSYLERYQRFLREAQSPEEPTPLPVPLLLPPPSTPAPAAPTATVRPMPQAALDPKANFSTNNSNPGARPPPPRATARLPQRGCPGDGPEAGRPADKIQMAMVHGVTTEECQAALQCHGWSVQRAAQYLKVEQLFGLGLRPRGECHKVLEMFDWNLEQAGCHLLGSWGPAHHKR

[15] = molecular target: Serine/threonine-protein kinase ULK3 (Mus musculus) (UniProt Q3U3Q1); test: Competitive binding affinity to mouse ULK3 at 10 uM in presence of ATP relative to control
Chain of Serine/threonine-protein kinase ULK3 (Mus musculus) (Q3U3Q1 whole entry): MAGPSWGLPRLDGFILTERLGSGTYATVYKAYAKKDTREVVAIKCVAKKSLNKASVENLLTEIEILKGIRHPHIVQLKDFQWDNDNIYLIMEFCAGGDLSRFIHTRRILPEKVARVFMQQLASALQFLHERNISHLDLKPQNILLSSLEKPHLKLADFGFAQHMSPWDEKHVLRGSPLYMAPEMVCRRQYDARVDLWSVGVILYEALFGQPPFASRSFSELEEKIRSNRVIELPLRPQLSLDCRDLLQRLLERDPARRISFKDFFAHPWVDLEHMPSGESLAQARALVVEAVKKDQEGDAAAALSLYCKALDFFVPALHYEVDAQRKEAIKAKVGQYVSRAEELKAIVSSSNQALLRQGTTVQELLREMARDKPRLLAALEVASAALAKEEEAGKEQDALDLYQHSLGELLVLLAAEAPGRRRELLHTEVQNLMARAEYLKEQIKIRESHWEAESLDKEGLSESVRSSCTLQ

[16] = molecular target: T3, Serine/threonine-protein kinase STK11 (Homo sapiens) (UniProt Q15831); test: Competitive binding affinity to STK11 (unknown origin) at 10 uM in presence of ATP relative to control
T3 sequence (whole entry): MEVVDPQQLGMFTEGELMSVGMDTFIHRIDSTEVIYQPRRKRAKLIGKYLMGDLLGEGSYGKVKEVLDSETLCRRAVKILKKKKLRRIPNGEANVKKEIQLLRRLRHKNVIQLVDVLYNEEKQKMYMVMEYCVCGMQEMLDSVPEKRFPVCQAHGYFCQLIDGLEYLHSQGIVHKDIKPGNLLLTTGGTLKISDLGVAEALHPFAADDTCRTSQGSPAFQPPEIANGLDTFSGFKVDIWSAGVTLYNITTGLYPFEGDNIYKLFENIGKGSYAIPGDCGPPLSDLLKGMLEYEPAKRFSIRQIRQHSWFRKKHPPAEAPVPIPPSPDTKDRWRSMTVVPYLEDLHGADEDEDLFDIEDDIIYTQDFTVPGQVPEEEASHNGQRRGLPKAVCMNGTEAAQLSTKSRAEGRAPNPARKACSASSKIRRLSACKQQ

[17] = molecular target: Serine/threonine-protein kinase 10 (Homo sapiens) (UniProt O94804); test: Competitive binding affinity to STK10 (unknown origin) at 10 uM in presence of ATP relative to control
Chain of Serine/threonine-protein kinase 10 (Homo sapiens) (O94804 whole entry, looked up): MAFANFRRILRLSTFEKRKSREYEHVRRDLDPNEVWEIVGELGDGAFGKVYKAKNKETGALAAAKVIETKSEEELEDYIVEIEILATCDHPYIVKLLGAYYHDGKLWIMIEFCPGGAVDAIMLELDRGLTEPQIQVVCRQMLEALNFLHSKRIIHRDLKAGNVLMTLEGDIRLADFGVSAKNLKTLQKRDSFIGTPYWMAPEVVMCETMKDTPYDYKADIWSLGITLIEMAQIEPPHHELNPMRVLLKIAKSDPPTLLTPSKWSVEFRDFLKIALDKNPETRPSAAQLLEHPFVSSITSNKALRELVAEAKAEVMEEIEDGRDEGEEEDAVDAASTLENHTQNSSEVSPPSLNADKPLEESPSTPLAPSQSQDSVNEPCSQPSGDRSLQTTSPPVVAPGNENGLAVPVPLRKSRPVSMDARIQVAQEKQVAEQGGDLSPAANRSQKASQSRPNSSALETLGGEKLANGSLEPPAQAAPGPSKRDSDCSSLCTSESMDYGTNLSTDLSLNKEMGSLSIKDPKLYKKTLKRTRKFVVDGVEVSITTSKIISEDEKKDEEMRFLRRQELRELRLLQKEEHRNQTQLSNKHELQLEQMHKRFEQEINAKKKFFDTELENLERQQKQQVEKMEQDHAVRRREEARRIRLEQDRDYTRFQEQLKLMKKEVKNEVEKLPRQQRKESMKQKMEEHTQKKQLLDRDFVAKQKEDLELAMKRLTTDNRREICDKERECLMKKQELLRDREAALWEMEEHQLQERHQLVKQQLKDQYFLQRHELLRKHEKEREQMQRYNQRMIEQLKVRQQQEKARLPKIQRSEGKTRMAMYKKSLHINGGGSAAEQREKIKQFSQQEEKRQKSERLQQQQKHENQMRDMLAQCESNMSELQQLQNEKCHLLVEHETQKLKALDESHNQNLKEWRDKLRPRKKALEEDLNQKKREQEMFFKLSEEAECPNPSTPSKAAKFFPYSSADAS

Cytochrome P450 2C9 = Cytochrome P450 2C9 (Homo sapiens, UniProt P11712); test: Inhibition of CYP2C9 (unknown origin); format: ADME
Chain of Cytochrome P450 2C9 (P11712 whole entry): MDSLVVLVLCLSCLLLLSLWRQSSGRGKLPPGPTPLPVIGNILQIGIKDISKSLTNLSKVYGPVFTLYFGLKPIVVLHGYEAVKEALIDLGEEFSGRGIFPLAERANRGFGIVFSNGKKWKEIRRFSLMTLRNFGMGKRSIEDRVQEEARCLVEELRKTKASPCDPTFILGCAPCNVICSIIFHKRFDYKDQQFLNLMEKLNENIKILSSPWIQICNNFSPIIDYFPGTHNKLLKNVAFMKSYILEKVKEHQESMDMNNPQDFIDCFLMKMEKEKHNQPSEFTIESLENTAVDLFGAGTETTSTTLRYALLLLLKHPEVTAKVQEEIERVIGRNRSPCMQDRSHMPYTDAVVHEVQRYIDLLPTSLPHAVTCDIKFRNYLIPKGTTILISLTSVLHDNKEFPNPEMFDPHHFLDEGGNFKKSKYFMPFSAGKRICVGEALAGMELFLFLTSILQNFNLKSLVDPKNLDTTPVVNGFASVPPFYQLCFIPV

inhibition [1]: < 50%
inhibition [2]: < 50%
Compound: O[C@H]1CC[C@H](Nc2nccc(-n3ncc4ccccc43)n2)CC1

inhibition [1]: < 50%
inhibition [2]: < 50%
Compound: O[C@H]1CC[C@H](Nc2nccc(-n3ccc4ccccc43)n2)CC1

half-life [3]: 2.6 h
Kd [4]: 1900 nM
Kd [5]: 2100 nM
Kd (LIM domain kinase 1): 870 nM
Kd (LIM domain kinase 2): 2800 nM
Kd [6]: 1500 nM
Kd [7]: 330 nM
Kd [8]: 440 nM
Kd [9]: 1800 nM
Kd [11]: 2700 nM
Kd [12]: 1300 nM
Kd [13]: 4300 nM
Compound: CS(=O)(=O)CCCOc1cccc2c1ccn2-c1ccnc(N[C@H]2CC[C@H](C(=O)N3CCC(O)CC3)CC2)n1
Kd [10]: 1300 nM

inhibition [14]: < 50%
inhibition [15]: < 50%
inhibition [16]: 98%
inhibition [17]: < 50%
Compound: N[C@H]1CC[C@H](Nc2nccc(-n3nnc4ccccc43)n2)CC1

inhibition [14]: < 50%
inhibition [15]: < 50%
inhibition [16]: < 50%
inhibition [17]: < 50%
Compound: O=C([C@H]1CC[C@H](Nc2nccc(-n3nnc4ccccc43)n2)CC1)N1CCOCC1

inhibition [1]: 67%
Compound: O[C@H]1CC[C@H](Nc2nccc(-c3n[nH]c4ccccc34)n2)CC1

inhibition [1]: < 50%
inhibition [2]: < 50%
IC50 (Cytochrome P450 2C9): 7.8 nM
Compound: O[C@H]1CC[C@H](Nc2nccc(-n3nnc4ccccc43)n2)CC1
